How the values were obtained:
[1] = target: Serine/threonine-protein kinase Nek11 (Homo sapiens) (UniProt Q8NG66); assay: Binding affinity to wild-type human partial length NEK11 (M1 to E313 residues) expressed in mammalian expression system assessed as remaining unbound target protein level at 1000 nM by Kinomescan method relative to control
[2] = target: Ephrin type-B receptor 2 (Homo sapiens) (UniProt P29323); assay: Binding affinity to wild-type human partial length EPHB2 (I597 to L902 residues) expressed in bacterial expression system assessed as remaining unbound target protein level at 1000 nM by Kinomescan method relative to control
[3] = target: Tyrosine-protein kinase HCK (Homo sapiens) (UniProt P08631); assay: Binding affinity to wild-type human full length HCK (M22 to P526 residues) expressed in bacterial expression system assessed as remaining unbound target protein level at 1000 nM by Kinomescan method relative to control
Chain of Tyrosine-protein kinase HCK (Homo sapiens) (P08631 2-526 limits assumed): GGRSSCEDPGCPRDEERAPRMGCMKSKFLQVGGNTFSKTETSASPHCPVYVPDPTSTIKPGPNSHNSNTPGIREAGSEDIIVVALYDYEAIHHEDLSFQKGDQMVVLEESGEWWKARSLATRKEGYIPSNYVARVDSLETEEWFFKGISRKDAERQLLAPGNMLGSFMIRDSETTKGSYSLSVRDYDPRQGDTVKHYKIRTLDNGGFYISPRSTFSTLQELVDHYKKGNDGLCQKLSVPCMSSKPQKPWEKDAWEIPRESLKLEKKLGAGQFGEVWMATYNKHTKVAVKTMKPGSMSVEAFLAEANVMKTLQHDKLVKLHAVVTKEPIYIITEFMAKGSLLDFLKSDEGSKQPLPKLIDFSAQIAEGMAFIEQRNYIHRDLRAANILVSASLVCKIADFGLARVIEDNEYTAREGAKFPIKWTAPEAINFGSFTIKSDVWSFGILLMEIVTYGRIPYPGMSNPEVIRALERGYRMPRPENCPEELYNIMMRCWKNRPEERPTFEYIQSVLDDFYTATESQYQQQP
How it was run: (§1)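 Single-point competition binding screen across a panel of 468 kinases and mutants, with the inhibitor at 1 μM. Binding is read out as percent of a DMSO control, and targets below 1 percent control were classed as strong binders.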

[4] = target: Mitogen-activated protein kinase kinase kinase 7 (Homo sapiens) (UniProt O43318); assay: Binding affinity to wild-type human partial length TAK1 (M1 to Q303 residues) expressed in mammalian expression system assessed as remaining unbound target protein level at 1000 nM by Kinomescan method relative to control
Chain of Mitogen-activated protein kinase kinase kinase 7 (Homo sapiens) (O43318 whole entry, the tested form may be a part): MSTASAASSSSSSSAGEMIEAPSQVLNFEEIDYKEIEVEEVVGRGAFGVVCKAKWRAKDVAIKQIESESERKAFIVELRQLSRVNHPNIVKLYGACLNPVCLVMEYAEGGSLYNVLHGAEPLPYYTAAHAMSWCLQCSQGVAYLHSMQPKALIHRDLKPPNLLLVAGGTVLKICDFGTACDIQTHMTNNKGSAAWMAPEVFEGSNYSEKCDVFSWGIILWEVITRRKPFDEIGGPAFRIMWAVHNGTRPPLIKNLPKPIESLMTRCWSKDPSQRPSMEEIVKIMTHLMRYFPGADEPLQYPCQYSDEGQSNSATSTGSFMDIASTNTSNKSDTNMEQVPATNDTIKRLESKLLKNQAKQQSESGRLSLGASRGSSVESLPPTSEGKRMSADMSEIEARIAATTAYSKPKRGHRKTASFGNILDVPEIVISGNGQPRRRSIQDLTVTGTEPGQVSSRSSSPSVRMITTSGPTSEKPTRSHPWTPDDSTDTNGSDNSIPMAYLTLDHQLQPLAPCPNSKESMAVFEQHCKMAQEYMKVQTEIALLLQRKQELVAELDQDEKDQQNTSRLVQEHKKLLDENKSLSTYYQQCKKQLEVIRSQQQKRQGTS

[5] = target: Tyrosine-protein kinase FRK (Homo sapiens) (UniProt P42685); assay: Binding affinity to wild-type human partial length FRK (A215 to F503 residues) expressed in bacterial expression system assessed as remaining unbound target protein level at 1000 nM by Kinomescan method relative to control
[6] = target: cAMP-dependent protein kinase catalytic subunit alpha (Homo sapiens) (UniProt P17612); assay: Binding affinity to wild-type human partial length PKAC-alpha (G10 to F351 residues) expressed in bacterial expression system assessed as remaining unbound target protein level at 1000 nM by Kinomescan method relative to control
[7] = target: Receptor-interacting serine/threonine-protein kinase 2 (Homo sapiens) (UniProt O43353); assay: Binding affinity to wild-type human partial length RIPK2 (M1 to K310 residues) expressed in bacterial expression system assessed as remaining unbound target protein level at 1000 nM by Kinomescan method relative to control
Chain of Receptor-interacting serine/threonine-protein kinase 2 (Homo sapiens) (O43353 whole entry, the tested form may be a part): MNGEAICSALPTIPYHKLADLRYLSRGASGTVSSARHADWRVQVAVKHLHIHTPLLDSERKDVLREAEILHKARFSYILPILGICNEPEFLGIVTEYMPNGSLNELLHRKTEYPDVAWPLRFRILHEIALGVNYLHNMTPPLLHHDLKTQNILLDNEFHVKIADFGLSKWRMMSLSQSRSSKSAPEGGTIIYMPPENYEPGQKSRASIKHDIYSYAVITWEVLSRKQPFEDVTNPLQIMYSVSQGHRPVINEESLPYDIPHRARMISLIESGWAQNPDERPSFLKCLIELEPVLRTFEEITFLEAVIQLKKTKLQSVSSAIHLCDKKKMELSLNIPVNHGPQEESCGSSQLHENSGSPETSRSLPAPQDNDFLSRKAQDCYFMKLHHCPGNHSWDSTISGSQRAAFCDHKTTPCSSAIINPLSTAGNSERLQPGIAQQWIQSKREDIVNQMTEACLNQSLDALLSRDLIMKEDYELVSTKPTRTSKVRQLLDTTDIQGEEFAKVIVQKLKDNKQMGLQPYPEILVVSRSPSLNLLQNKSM

[8] = target: Mitogen-activated protein kinase kinase kinase 9 (Homo sapiens) (UniProt P80192); assay: Binding affinity to wild-type human partial length MLK1 (V88 to W426 residues) expressed in bacterial expression system assessed as remaining unbound target protein level at 1000 nM by Kinomescan method relative to control
How it was run: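 KINOMEscan binding panel of 468 kinases/mutants. Inhibitor was tested at a single concentration of 1 μM. Binding is reported as percent of control, defined relative to a DMSO control.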

[9] = target: Epidermal growth factor receptor (Homo sapiens) (UniProt P00533); assay: Binding affinity to wild-type human partial length EGFR (R669 to V1011 residues) expressed in bacterial expression system assessed as remaining unbound target protein level at 1000 nM by Kinomescan method relative to control
A-431 = assay: Antiproliferative activity against human A431 cells after 72 hrs by Celltiter-Glo assay; type: functional; settings: A-431, 72 h
How it was run: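 Cells seeded at 3000/well in 96-well plates, exposed to serially diluted compound for 72 h at 37 °C, 5% CO2. Viability read by CellTiter-Glo luminescence and normalized to DMSO control. GI50 derived from curve fit, mean of three independent measurements. Culture media: DMEM/10% FBS for adherent lines; IMDM for MV4-11 and MEC-1/2; RPMI 1640 for suspension lines and CHL.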

[10] = target: Bone morphogenetic protein receptor type-1B (Homo sapiens) (UniProt O00238); assay: Binding affinity to wild-type human partial length BMPR1B (D178 to L502 residues) expressed in mammalian expression system assessed as remaining unbound target protein level at 1000 nM by Kinomescan method relative to control
[11] = tested on: Mast/stem cell growth factor receptor Kit (Homo sapiens), P10721 [V559D,V654A]; assay: Binding affinity to human partial length KIT V559D/V654A double mutant (Y545 to D952 residues) expressed in bacterial expression system assessed as remaining unbound target protein level at 1000 nM by Kinomescan method relative to control
Chain of Mast/stem cell growth factor receptor Kit (Homo sapiens), P10721 [V559D,V654A] (P10721 whole entry V559D/V654A, the tested form may be a part): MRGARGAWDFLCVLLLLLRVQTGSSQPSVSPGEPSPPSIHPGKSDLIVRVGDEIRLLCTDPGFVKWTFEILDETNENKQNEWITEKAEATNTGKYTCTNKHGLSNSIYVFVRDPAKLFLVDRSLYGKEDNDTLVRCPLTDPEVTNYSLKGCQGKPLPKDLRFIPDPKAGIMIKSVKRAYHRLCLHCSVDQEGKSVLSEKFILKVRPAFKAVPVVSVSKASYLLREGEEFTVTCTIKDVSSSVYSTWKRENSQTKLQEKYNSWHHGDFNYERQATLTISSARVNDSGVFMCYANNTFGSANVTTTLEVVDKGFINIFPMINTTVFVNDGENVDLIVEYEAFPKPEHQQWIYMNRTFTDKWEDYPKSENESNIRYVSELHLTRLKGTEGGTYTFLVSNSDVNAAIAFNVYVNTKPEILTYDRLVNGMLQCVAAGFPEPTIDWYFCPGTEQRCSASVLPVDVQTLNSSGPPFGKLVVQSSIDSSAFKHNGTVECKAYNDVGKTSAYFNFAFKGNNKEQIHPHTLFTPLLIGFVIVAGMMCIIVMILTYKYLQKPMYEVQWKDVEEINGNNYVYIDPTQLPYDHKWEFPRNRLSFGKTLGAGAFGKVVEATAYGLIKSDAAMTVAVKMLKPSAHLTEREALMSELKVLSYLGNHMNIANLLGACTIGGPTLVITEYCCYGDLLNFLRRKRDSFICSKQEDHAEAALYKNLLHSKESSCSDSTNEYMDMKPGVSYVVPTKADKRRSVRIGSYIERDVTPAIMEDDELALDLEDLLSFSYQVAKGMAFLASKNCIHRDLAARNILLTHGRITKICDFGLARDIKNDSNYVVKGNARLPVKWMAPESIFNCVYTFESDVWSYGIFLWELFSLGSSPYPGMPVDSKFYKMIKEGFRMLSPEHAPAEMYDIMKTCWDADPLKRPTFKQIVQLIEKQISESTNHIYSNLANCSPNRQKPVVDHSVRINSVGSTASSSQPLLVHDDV
How it was run: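 KINOMEscan competition-binding profiling across the panel of 468 kinases and mutants, with inhibitor tested at 1 μM. Binding is expressed as percent of control, with DMSO as the reference control.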

[12] = target: Mitogen-activated protein kinase 3 (Homo sapiens) (UniProt P27361); assay: Binding affinity to wild-type human full length ERK1 (M1 to P379 residues) expressed in bacterial expression system assessed as remaining unbound target protein level at 1000 nM by Kinomescan method relative to control; how it was run: as §1
[13] = target: Ephrin type-B receptor 6 (Homo sapiens) (UniProt O15197); assay: Binding affinity to wild-type human partial length EPHB6 (Q634 to P948 residues) expressed in mammalian expression system assessed as remaining unbound target protein level at 1000 nM by Kinomescan method relative to control
Chain of Ephrin type-B receptor 6 (Homo sapiens) (O15197 whole entry, the tested form may be a part): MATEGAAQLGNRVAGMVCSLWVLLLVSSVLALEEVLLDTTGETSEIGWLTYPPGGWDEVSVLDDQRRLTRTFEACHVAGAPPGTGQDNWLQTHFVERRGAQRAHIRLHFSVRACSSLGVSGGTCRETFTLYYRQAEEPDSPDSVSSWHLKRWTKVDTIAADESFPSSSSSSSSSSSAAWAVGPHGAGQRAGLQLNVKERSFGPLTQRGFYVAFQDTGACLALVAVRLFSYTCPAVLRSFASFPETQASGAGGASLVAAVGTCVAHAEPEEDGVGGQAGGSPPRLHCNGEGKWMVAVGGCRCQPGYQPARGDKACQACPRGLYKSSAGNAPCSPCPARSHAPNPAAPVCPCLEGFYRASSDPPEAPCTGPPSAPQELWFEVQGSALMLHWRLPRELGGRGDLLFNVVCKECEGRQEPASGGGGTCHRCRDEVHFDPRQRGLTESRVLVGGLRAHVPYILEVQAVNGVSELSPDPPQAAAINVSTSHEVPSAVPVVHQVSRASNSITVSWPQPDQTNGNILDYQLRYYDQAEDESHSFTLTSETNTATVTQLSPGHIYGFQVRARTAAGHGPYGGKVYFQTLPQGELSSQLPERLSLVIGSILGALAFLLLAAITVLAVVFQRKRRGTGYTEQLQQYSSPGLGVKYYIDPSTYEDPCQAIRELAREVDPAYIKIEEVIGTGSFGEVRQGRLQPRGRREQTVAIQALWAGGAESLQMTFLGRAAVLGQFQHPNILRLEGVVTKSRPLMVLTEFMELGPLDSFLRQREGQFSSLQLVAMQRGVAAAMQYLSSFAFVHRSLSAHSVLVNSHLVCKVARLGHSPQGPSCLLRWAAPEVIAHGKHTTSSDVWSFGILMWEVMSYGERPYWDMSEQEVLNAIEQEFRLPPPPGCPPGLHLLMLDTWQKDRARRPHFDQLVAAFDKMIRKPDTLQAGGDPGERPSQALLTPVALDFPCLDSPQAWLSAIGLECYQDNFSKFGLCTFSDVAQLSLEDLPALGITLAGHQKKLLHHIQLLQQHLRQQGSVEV

[14] = target: Serine/threonine-protein kinase PAK 2 (Homo sapiens) (UniProt Q13177); assay: Binding affinity to wild-type human partial length PAK2 (P151 to R525 residues) expressed in bacterial expression system assessed as remaining unbound target protein level at 1000 nM by Kinomescan method relative to control
Chain of Serine/threonine-protein kinase PAK 2 (Homo sapiens) (Q13177 whole entry, the tested form may be a part): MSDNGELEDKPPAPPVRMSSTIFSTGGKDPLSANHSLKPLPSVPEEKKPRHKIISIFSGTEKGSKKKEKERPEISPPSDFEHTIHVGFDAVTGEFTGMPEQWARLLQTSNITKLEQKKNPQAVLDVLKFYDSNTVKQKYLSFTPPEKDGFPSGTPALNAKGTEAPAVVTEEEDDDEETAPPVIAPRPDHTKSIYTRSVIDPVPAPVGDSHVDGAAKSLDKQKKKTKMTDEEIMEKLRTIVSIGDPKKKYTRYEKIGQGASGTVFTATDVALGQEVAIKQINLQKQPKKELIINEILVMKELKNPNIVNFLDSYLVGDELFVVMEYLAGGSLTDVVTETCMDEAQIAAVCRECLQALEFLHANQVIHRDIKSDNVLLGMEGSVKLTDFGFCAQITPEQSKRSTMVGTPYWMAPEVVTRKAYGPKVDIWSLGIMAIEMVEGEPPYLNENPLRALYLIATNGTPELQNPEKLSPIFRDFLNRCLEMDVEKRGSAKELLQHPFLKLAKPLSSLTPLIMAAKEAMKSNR

[15] = target: cAMP-dependent protein kinase catalytic subunit beta (Homo sapiens) (UniProt P22694); assay: Binding affinity to wild-type human full length PKAC-beta (M1 to F351 residues) expressed in bacterial expression system assessed as remaining unbound target protein level at 1000 nM by Kinomescan method relative to control
How it was run: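 Profiled in a KINOMEscan binding panel with the inhibitor at a single concentration of 1 μM. Binding to each kinase was read out as percent of control, relative to a DMSO control. Strong binders were defined as those with a percent control value below 1.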

[16] = target: Atypical kinase COQ8B, mitochondrial (Homo sapiens) (UniProt Q96D53); assay: Binding affinity to wild-type human full length ADCK4 (M1 to S544 residues) expressed in bacterial expression system assessed as remaining unbound target protein level at 1000 nM by Kinomescan method relative to control; how it was run: as §1
[17] = target: Wee1-like protein kinase (Homo sapiens) (UniProt P30291); assay: Binding affinity to wild-type human partial length WEE1 (M291 to K575 residues) expressed in bacterial expression system assessed as remaining unbound target protein level at 1000 nM by Kinomescan method relative to control
Chain of Wee1-like protein kinase (Homo sapiens) (P30291 whole entry, looked up, the tested form may be a part): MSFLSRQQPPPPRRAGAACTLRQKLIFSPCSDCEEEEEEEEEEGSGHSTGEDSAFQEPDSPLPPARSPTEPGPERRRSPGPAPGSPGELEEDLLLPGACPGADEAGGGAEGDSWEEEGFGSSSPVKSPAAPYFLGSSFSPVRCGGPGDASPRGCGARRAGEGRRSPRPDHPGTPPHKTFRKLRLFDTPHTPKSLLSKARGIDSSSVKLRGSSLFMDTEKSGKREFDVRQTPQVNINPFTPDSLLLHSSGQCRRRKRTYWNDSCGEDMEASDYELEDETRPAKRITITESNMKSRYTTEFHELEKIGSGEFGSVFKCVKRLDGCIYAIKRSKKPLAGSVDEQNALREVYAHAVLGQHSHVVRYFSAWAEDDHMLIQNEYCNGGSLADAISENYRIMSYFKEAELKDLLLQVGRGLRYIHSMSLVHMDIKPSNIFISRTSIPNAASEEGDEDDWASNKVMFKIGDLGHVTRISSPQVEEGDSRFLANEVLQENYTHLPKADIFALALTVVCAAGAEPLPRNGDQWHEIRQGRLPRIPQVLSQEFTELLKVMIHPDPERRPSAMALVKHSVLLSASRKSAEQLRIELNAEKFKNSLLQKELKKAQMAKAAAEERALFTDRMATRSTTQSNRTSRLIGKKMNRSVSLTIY

[18] = AUC (0 to infinity) in Sprague-Dawley rat at 20 mg/kg, po by LC-MS/MS analysis; type: ADME, organism-based; set-up: dose 20 mg/kg, route oral, time infinity; settings: in vivo
How it was run: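 Non-compartmental PK. Male SD rats 190-210 g, mice and beagle dogs acclimatized one week, fasted 12 h with water, split into iv and po groups (mice 48, rats 6, dogs 6). iv 3/3/2 mg/kg (mice/rats/dogs); po 10/20/10 mg/kg; vehicle DMSO in 5% glucose water. Blood at 2 or 5 to 720 min; plasma protein-precipitated with methanol, caffeine internal standard, LC-MS/MS.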

Structure (SMILES): COCCN[C@H]1CC[C@H](Nc2cc(-c3csc(NCC4(C#N)CCOCC4)n3)c(Cl)cn2)CC1
- Activity [1]: 97%
- Activity [2]: 82%
- Activity [3]: 100%
- Activity [4]: 100%
- Activity [5]: 96%
- Activity [6]: 87%
- Activity [7]: 96%
- Activity [8]: 86%
- Activity [9]: 94%
- GI50 (A-431): 19 nM
- Activity [10]: 84%
- Activity [11]: 100%
- Activity [12]: 90%
- Activity [13]: 85%
- Activity [14]: 85%
- Activity [15]: 92%
- Activity [16]: 65%
- Activity [17]: 94%
- AUC(0-inf) [18]: 1990 ng·h/mL
